ChEMBL document CHEMBL4680175, “Sulfonamide-based ring-fused analogues for CAN508 as novel carbonic anhydrase inhibitors endowed with antitumor activity: Design, synthesis, and in vitro biological evaluation” (Eur J Med Chem, 2020)
Calls of active or inactive are those of the source. No cut-off for these calls is given here.

Columns and labels:
Carbonic anhydrase 2 = Carbonic anhydrase 2 (Homo sapiens, UniProt P00918); test: Inhibition of recombinant human carbonic anhydrase 2 preincubated with enzyme for 15 mins by phenol red dye based stopped flow CO2 hydrase assay
Carbonic anhydrase 9 = Carbonic anhydrase 9 (Homo sapiens, UniProt Q16790); test: Inhibition of recombinant human carbonic anhydrase 9 preincubated with enzyme for 15 mins by phenol red dye based stopped flow CO2 hydrase assay
Carbonic anhydrase 12 = Carbonic anhydrase 12 (Homo sapiens, UniProt O43570); test: Inhibition of recombinant human carbonic anhydrase 12 preincubated with enzyme for 15 mins by phenol red dye based stopped flow CO2 hydrase assay
CDK9/cyclin T1 = CDK9/cyclin T1 (Homo sapiens, UniProt P50750); test: Inhibition of human full-length N-terminal GST/His6-tagged CDK9 (1 to 372 residues)/His6-tagged Cyclin-T1 (1 to 726 residues) expressed in sf9 cells using (YSPTSPS)2KK peptide as substrate in presence of [gamma33P]ATP
[1] = target: Cyclin-dependent kinase 2/cyclin E1 (Homo sapiens, UniProt P24941); test: Inhibition of CDK2/cyclin E (unknown origin) expressed in baculovirus infected Sf21 insect cells using histone H1 as substrate in presence of [gamma33P]ATP
Carbonic anhydrase 1 = Carbonic anhydrase 1 (Homo sapiens, UniProt P00915); test: Inhibition of recombinant human carbonic anhydrase 1 preincubated with enzyme for 15 mins by phenol red dye based stopped flow CO2 hydrase assay
TK-10 = test: Antitumor activity against human TK-10 cells assessed as cell growth inhibition at 10 uM incubated for 48 hrs by sulforhodamine B assay; format: functional; settings: read-out: GI
In short: (§1)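 NCI one-dose screen: 57-cell-line panel exposed at 10 μM for 48 h, Drug Evaluation Branch protocol. Growth and viability read by sulforhodamine B; data given as percent growth inhibition from the mean-graph of percent growth of treated cells.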

RXF 393 = test: Antitumor activity against human RXF 393 cells assessed as cell growth inhibition at 10 uM incubated for 48 hrs by sulforhodamine B assay; format: functional; settings: read-out: GI
In short: (§2)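 NCI Drug Evaluation Branch protocol: primary single-dose screen at 10 μM across a 57-line human cancer panel. Drug exposure is 48 h. Cell growth and viability are read by sulforhodamine B assay. Data are given as a mean graph of percent growth of treated cells and reported as percentage growth inhibition (GI%).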

SK-OV-3 = test: Antitumor activity against human SK-OV-3 cells assessed as cell growth inhibition at 10 uM incubated for 48 hrs by sulforhodamine B assay; format: functional; settings: read-out: GI; in short: as §2
ACHN = test: Antitumor activity against human ACHN cells assessed as cell growth inhibition at 10 uM incubated for 48 hrs by sulforhodamine B assay; format: functional; settings: read-out: GI; in short: as §2
M14 = test: Antitumor activity against human M14 cells assessed as cell growth inhibition at 10 uM incubated for 48 hrs by sulforhodamine B assay; format: functional; settings: read-out: GI; in short: as §2
BT-549 = test: Antitumor activity against human BT-549 cells assessed as cell growth inhibition at 10 uM incubated for 48 hrs by sulforhodamine B assay; format: functional; settings: read-out: GI; in short: as §2
A498 = test: Antitumor activity against human A498 cells assessed as cell growth inhibition at 10 uM incubated for 48 hrs by sulforhodamine B assay; format: functional; settings: read-out: GI; in short: as §2
786-0 = test: Antitumor activity against human 786-0 cells assessed as cell growth inhibition at 10 uM incubated for 48 hrs by sulforhodamine B assay; format: functional; settings: read-out: GI; in short: as §2
NCI-H522 = test: Antitumor activity against human NCI-H522 cells assessed as cell growth inhibition at 10 uM incubated for 48 hrs by sulforhodamine B assay; format: functional; settings: read-out: GI; in short: as §2
SNB-75 = test: Antitumor activity against human SNB-75 cells assessed as cell growth inhibition at 10 uM incubated for 48 hrs by sulforhodamine B assay; format: functional; settings: read-out: GI; in short: as §1
SR = test: Antitumor activity against human SR cells assessed as cell growth inhibition at 10 uM incubated for 48 hrs by sulforhodamine B assay; format: functional; settings: read-out: GI; in short: as §1
IGROV-1 = test: Antitumor activity against human IGROV1 cells assessed as cell growth inhibition at 10 uM incubated for 48 hrs by sulforhodamine B assay; format: functional; settings: read-out: GI; in short: as §2
CAKI-1 = test: Antitumor activity against human CAKI-1 cells assessed as cell growth inhibition at 10 uM incubated for 48 hrs by sulforhodamine B assay; format: functional; settings: read-out: GI; in short: as §2
NCI-H322M = test: Antitumor activity against human NCI-H322M cells assessed as cell growth inhibition at 10 uM incubated for 48 hrs by sulforhodamine B assay; format: functional; settings: read-out: GI; in short: as §2
NCI-H460 = test: Antitumor activity against human NCI-H460 cells assessed as cell growth inhibition at 10 uM incubated for 48 hrs by sulforhodamine B assay; format: functional; settings: read-out: GI; in short: as §2
NCI/ADR-RES = test: Antitumor activity against human NCI/ADR-RES cells assessed as cell growth inhibition at 10 uM incubated for 48 hrs by sulforhodamine B assay; format: functional, cell-based; in short: as §2
LOX IMVI = test: Antitumor activity against human LOX IMVI cells assessed as cell growth inhibition at 10 uM incubated for 48 hrs by sulforhodamine B assay; format: functional; settings: read-out: GI; in short: as §2
Hs-578T = test: Antitumor activity against human HS 578T cells assessed as cell growth inhibition at 10 uM incubated for 48 hrs by sulforhodamine B assay; format: functional; settings: read-out: GI; in short: as §2
UO-31 = test: Antitumor activity against human UO-31 cells assessed as cell growth inhibition at 10 uM incubated for 48 hrs by sulforhodamine B assay; format: functional; settings: read-out: GI; in short: as §1

Sequence of Carbonic anhydrase 1 (P00915 whole entry): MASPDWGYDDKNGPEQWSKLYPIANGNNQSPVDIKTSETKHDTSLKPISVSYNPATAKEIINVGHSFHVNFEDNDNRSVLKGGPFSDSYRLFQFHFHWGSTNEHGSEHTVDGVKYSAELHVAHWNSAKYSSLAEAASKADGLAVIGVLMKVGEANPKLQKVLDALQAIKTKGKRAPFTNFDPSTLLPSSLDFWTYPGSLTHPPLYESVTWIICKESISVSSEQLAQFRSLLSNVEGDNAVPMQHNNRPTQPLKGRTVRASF
Sequence of Carbonic anhydrase 12 (O43570 whole entry, the tested form may be a part): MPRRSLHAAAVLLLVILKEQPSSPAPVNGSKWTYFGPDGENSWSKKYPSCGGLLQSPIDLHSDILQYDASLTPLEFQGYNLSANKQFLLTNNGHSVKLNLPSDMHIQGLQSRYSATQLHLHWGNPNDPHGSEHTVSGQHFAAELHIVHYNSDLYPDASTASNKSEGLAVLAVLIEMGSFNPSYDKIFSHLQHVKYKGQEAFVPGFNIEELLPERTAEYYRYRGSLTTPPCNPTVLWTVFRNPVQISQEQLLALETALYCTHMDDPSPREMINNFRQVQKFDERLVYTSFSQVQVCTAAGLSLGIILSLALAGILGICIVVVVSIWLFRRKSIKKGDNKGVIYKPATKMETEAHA
Sequence of CDK9/cyclin T1 (O60563 whole entry, the tested form may be a part): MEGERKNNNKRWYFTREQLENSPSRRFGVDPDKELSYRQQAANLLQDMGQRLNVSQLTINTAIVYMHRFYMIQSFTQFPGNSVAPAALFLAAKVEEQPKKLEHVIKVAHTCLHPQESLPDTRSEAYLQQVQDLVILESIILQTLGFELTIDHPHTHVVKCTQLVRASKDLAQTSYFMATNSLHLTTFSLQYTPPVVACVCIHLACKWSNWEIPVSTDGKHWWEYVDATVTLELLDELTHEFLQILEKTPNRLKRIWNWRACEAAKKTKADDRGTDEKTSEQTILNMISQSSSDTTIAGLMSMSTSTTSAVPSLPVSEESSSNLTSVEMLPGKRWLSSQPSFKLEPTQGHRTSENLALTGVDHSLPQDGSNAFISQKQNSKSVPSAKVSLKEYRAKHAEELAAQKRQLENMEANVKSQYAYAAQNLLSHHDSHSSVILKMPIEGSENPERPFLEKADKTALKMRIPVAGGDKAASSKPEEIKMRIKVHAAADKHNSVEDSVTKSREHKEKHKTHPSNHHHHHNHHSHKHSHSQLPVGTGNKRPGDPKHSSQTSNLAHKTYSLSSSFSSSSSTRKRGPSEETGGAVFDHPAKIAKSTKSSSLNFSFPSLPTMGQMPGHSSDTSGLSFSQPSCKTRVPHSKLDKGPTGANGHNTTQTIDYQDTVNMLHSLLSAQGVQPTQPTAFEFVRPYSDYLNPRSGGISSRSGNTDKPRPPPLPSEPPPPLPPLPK
Sequence of CDK9/cyclin T1 (P50750 whole entry, the tested form may be a part): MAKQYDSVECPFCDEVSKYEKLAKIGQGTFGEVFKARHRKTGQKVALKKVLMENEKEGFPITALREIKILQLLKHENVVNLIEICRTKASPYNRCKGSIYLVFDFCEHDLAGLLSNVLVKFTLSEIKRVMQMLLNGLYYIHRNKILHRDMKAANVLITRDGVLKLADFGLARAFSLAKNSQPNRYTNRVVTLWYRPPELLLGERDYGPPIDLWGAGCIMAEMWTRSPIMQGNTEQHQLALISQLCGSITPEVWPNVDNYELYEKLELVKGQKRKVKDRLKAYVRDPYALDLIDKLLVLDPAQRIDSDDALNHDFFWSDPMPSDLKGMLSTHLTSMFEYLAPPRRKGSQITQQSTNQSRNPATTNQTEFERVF

Compound | Ki (Carbonic anhydrase 2) [µM] | Ki (Carbonic anhydrase 9) [µM] | Ki (Carbonic anhydrase 12) [µM] | IC50 (CDK9/cyclin T1) [µM] | IC50 [1] [µM] | Ki (Carbonic anhydrase 1) [µM] | also measured
Nc1nn2c(-c3cccs3)ccnc2c1/N=N/c1ccc(S(N)(=O)=O)cc1 | 0.0071 | 0.0401 | 0.059 | > 12.5 | > 12.5 | 1.15 | 
Nc1nn2cc(-c3ccc(Cl)cc3)[nH]c2c1/N=N/c1ccc(S(N)(=O)=O)cc1 | 0.0221 | 0.0166 | 0.0365 | > 12.5 | > 12.5 | 0.651 | inhibition of growth at 10 µM (TK-10): 27%; inhibition of growth at 10 µM (RXF 393): 29%; inhibition of growth at 10 µM (SK-OV-3): 21%; inhibition of growth at 10 µM (ACHN): 29%; inhibition of growth at 10 µM (M14): 21%; inhibition of growth at 10 µM (BT-549): 34%; inhibition of growth at 10 µM (A498): 65%; inhibition of growth at 10 µM (786-0): 28%; inhibition of growth at 10 µM (NCI-H522): 30%; inhibition of growth at 10 µM (SNB-75): 23%; inhibition of growth at 10 µM (SR): 28%; inhibition of growth at 10 µM (IGROV-1): 21%; inhibition of growth at 10 µM (CAKI-1): 35%; inhibition of growth at 10 µM (NCI-H322M): 25%; inhibition of growth at 10 µM (NCI-H460): 25%; Activity (NCI/ADR-RES): inactive; inhibition of growth at 10 µM (LOX IMVI): 21%; inhibition of growth at 10 µM (Hs-578T): 21%; inhibition of growth at 10 µM (UO-31): 22%

Second part, led by results:

Ki (Carbonic anhydrase 2) [µM] | Ki (Carbonic anhydrase 9) [µM] | Ki (Carbonic anhydrase 12) [µM] | IC50 (CDK9/cyclin T1) [µM] | IC50 [1] [µM] | Ki (Carbonic anhydrase 1) [µM] | Compound | also measured
0.0356 | 0.0676 | 0.0144 | > 12.5 | > 12.5 | 2.12 | Nc1nn2c(-c3ccc([N+](=O)[O-])cc3)ccnc2c1/N=N/c1ccc(S(N)(=O)=O)cc1 | 
0.0387 | 0.065 | 0.0543 | > 12.5 | 8 | 0.768 | Nc1nn2c(-c3ccc(Br)cc3)ccnc2c1/N=N/c1ccc(S(N)(=O)=O)cc1 | 
0.0055 | 0.0293 | 0.0886 | > 12.5 | > 12.5 | 0.442 | COc1ccc(-c2ccnc3c(/N=N/c4ccc(S(N)(=O)=O)cc4)c(N)nn23)cc1 | 
